High-throughput results deposited in PubChem BioAssay by several laboratories.
Sampled rows, rich in hits. Any-hit rate of the full collection: about 3.1%.
PREPL inhibitor = inhibitors of human prolyl oligopeptidase-like enzyme PREPL. actives 0.68% (n = 320,000). inhibition, % at 5.96 µM. recombinant PREPL, fluorescence polarization activity-based probe. Q4J6C6;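 further: 0% = enzyme with DMSO and 100% = wells lacking enzyme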
Target sequence (Q4J6C6 whole entry, looked up): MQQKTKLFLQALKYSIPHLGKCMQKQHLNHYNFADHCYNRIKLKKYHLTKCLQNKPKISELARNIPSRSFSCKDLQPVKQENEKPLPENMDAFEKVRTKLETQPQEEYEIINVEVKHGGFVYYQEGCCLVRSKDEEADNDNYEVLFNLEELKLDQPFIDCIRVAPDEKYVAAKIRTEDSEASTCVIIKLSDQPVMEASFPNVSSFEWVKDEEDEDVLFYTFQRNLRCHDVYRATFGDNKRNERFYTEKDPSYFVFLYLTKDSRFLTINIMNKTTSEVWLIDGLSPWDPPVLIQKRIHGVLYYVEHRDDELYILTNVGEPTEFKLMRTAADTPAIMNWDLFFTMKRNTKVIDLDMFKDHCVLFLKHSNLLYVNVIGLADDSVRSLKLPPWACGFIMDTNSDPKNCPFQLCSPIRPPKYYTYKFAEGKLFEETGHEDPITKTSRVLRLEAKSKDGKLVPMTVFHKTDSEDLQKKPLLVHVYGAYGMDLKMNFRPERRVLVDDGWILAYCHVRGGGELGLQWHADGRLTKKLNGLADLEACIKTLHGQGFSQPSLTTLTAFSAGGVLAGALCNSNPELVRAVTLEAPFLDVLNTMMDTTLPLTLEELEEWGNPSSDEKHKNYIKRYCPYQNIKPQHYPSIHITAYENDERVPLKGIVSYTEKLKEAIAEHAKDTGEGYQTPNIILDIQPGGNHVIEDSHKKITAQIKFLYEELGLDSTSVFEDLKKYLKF
MEKK2mut PB1 HTS = signal of MEK5 binding to mutant human MEKK2 PB1 domain | bead flow cytometry, Alexa488-MEK5 binding to MEKK2 mutant | percent response, % at 10 µM | actives 0.35% (n = 290,000) | AID 1530; in the data active means percent response above about 24%, passing the limit was not always enough
MEKK3 PB1 HTS = MEKK3-MEK5 PB1 interaction, increase or decrease; actives 1.4% (n = 290,000); Q99759; binding response (% of control), % at 10 µM; bead-based flow cytometry, Alexa488-MEK5 binding to MEKK3; actives lie on both sides; 0 = blocked by unlabeled MEK5, 100 = vehicle;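 active means binding response more than 3 SD above or below the average of its plate-row segment, actives on both sides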;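 further: Alexa488 bead fluorescence after subtracting the streptavidin-only scavenger bead signal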
Apaf-1 inh = human Apaf-1 inhibition | actives 0.71% (n = 330,000) | O14727 | reconstituted apoptosome caspase-3 activity, DEVD-Rh110 fluorescence | inhibition, % at 20 µM; active means inhibition of at least 40% at 20 µM;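 further: plate controls were DMSO wells for no effect and DEVD-CHO caspase inhibitor wells for full effect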
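Material: biochemical Apaf-1 apoptosome reconstitution. Medium: Hepes buffer, pH 7.5. Also added: cytochrome c activation, bis-DEVD rhodamine 110 substrate. Timing: 30 min compound preincubation, 50 min activation, room temperature. Measured by: rhodamine 110 fluorescence at Ex 480/Em 540 nm.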
MEKK2 WT-MEK5 = raises or lowers MEK5 binding to wildtype human MEKK2 PB1 domain. Q9Y2U5. bead flow cytometry, Alexa488-MEK5 binding to MEKK2 WT; actives lie on both sides. binding response (% of control), % at 10 µM. actives 1.1% (n = 290,000). AID 1531; in the data active means binding response below about 67% or above about 130%
UBC13 polyUb = inhibitors of human UBC13 polyubiquitin chain formation | AID 485273 | P61088 | actives 0.47% (n = 330,000) | inhibition, % at 20 µM | TR-FRET; in the data active means inhibition above about 45%, passing the limit was not always enough
MEKK2wt confirm = raises or lowers MEK5 binding to wildtype human MEKK2, retest. shares compounds with MEKK3 PB1 HTS. bead flow cytometry, Alexa488-MEK5 binding to MEKK2 WT; actives lie on both sides. binding response (% of control), % at 10 µM. actives 2.4% (n = 5,900); in the data active means binding response below about 16% or above about 210%; inactive means in between
MEKK2mut confirm = signal of MEK5 binding to mutant human MEKK2, retest; shares compounds with MEKK3 PB1 HTS; bead flow cytometry, Alexa488-MEK5 binding to MEKK2 mutant; percent response, % at 10 µM; AID 1893; actives 2% (n = 5,900); in the data active means percent response mostly above about 71%, no sharp cut-off; inactive means mostly below about 38%;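 further: higher means compound restores mutant binding toward wildtype level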
MEKK3-MEK5 inh = confirmation of inhibitors of MEK5 binding to human MEKK3; shares compounds with MEKK3 PB1 HTS; bead flow cytometry, Alexa488-MEK5 binding to MEKK3; active compounds read low; binding response (% of control), % at 10 µM; actives 1.8% (n = 5,900);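 active means binding response below 72% of control, or above a set upper limit, though filed actives all read lower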;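 further: 100% = DMSO only wells and 0% = binding blocked by excess unlabeled MEK5; lower values mean stronger disruption of MEK5 binding to MEKK3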
PREPL confirm = confirmation of human PREPL enzyme inhibitors | recombinant PREPL, fluorescence polarization activity probe | shares compounds with PREPL inhibitor | inhibition, % at 5.96 µM | actives 67% (n = 2,000);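 further: 0% = protein with DMSO and 100% = wells lacking protein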
The depositor's hits bear a star; [ ] = remark or other dose. Unless noted, no stated cut-off is given here; in the data, active means inhibition above about 43%; inactive means the rest.

How did CN1CCN(c2ccc(NC(=O)c3ccc4ccccc4c3)cc2)CC1 do in these assays?
PREPL inhibitor: 23; MEKK2mut PB1 HTS: 0; MEKK3 PB1 HTS: 97; Apaf-1 inh: 14; MEKK2 WT-MEK5: 108; UBC13 polyUb: 7

How did CC1CCCN(Cc2c(O)ccc3c(=O)c(-c4nc5ccccc5s4)c(N)oc23)C1 (centres undefined) do in these assays?
PREPL inhibitor: 65*; MEKK2mut PB1 HTS: 25; MEKK3 PB1 HTS: 111; Apaf-1 inh: 16; MEKK2 WT-MEK5: 161*; UBC13 polyUb: 20; MEKK2wt confirm: 155; MEKK2mut confirm: 30; MEKK3-MEK5 inh: 104; PREPL confirm: 62*

How did COc1ccc(C2CC(=O)Oc3c(C(CCN4CCCCC4)c4ccc(N(C)C)cc4)c(OC)cc(OC)c32)cc1 (centres undefined) do in these assays?
PREPL inhibitor: 47*; MEKK2mut PB1 HTS: 17; MEKK3 PB1 HTS: 95; Apaf-1 inh: 23; MEKK2 WT-MEK5: 156*; UBC13 polyUb: 26; MEKK2wt confirm: 141; MEKK2mut confirm: 28; MEKK3-MEK5 inh: 105; PREPL confirm: 51*

What do the screens show for `CCn1c(SCC(=O)N2CCC(C)CC2)nc2c(c1=O)SC(C)C2` (centres undefined)?
PREPL inhibitor: 17; MEKK2mut PB1 HTS: -1; MEKK3 PB1 HTS: 98; Apaf-1 inh: -4; MEKK2 WT-MEK5: 97; UBC13 polyUb: -5

Results for COc1ccc(Nc2nc(N3CCCCC3)c3ccccc3n2)cc1 ?
PREPL inhibitor: 60*; MEKK2mut PB1 HTS: 14; MEKK3 PB1 HTS: 106; Apaf-1 inh: 39; MEKK2 WT-MEK5: 136*; UBC13 polyUb: 31; MEKK2wt confirm: 158; MEKK2mut confirm: 36; MEKK3-MEK5 inh: 112; PREPL confirm: 43

What do the screens show for `COc1cccc2sc(Nc3nc(-c4ccccn4)cs3)nc12`?
PREPL inhibitor: 50*; MEKK2mut PB1 HTS: -1; MEKK3 PB1 HTS: 103; Apaf-1 inh: 29; MEKK2 WT-MEK5: 99; UBC13 polyUb: -1; PREPL confirm: 46*

How did COc1ccc(CNC(=O)c2c(N)n(CCCN3CCOCC3)c3nc4ccccc4nc23)cc1 do in these assays?
PREPL inhibitor: 69*; MEKK2mut PB1 HTS: 39; MEKK3 PB1 HTS: 95; Apaf-1 inh: 87*; MEKK2 WT-MEK5: 154*; UBC13 polyUb: 31; MEKK2wt confirm: 149; MEKK2mut confirm: 39; MEKK3-MEK5 inh: 110; PREPL confirm: 50*

What do the screens show for `CCCN(CC(=O)Nc1ccc(F)c(F)c1F)C(=O)c1ccc(N2CCCC2=O)cc1`?
PREPL inhibitor: 4; Apaf-1 inh: 0; UBC13 polyUb: -7

How did COc1ccc(CNc2cccc3[nH]c(C(F)(F)F)nc23)cc1 do in these assays?
PREPL inhibitor: 13; MEKK2mut PB1 HTS: 2; MEKK3 PB1 HTS: 101; Apaf-1 inh: 11; MEKK2 WT-MEK5: 99; UBC13 polyUb: 5

Results for Cc1ccccc1OCCn1cc(C(=S)N2CCCC2)c2ccccc21 ?
PREPL inhibitor: 42; Apaf-1 inh: 23; UBC13 polyUb: 10

How did COc1ccc(NC(=O)COc2coc(CN3c4ccccc4CC3C)cc2=O)cc1 (centres undefined) do in these assays?
PREPL inhibitor: 2; Apaf-1 inh: 10; UBC13 polyUb: 1

What do the screens show for `Oc1ccc(Nc2nc(N3CCCC3)c3ccccc3n2)cc1`?
PREPL inhibitor: 72*; MEKK2mut PB1 HTS: 21; MEKK3 PB1 HTS: 107; Apaf-1 inh: 22; MEKK2 WT-MEK5: 153*; UBC13 polyUb: 28; MEKK2wt confirm: 197; MEKK2mut confirm: 93*; MEKK3-MEK5 inh: 109; PREPL confirm: 66*

What do the screens show for `CCOc1ccc2[nH]c3c(N4CCc5ccccc5C4)ncnc3c2c1`?
PREPL inhibitor: 54*; MEKK2mut PB1 HTS: 42; MEKK3 PB1 HTS: 115; Apaf-1 inh: 6; MEKK2 WT-MEK5: 187*; UBC13 polyUb: 10; MEKK2wt confirm: 199; MEKK2mut confirm: 46; MEKK3-MEK5 inh: 110; PREPL confirm: 65*

What do the screens show for `Cc1cc(O)cc(=O)n1Cc1ccccc1`?
PREPL inhibitor: -1; Apaf-1 inh: -28; UBC13 polyUb: 5

How did Cc1cc(N)ccc1N1CCCC1 do in these assays?
PREPL inhibitor: 57*; MEKK2mut PB1 HTS: 6; MEKK3 PB1 HTS: 71*[inhibitor]; Apaf-1 inh: 65*; MEKK2 WT-MEK5: 94; UBC13 polyUb: -1; MEKK2wt confirm: 99; MEKK2mut confirm: 2; MEKK3-MEK5 inh: 91; PREPL confirm: 45*

How did CCCCCCCCCCOC(=O)C[N+](C)(C)C/C=C(/C)Cl do in these assays?
PREPL inhibitor: 23; MEKK2mut PB1 HTS: 1; MEKK3 PB1 HTS: 102; Apaf-1 inh: 32; MEKK2 WT-MEK5: 117; UBC13 polyUb: 36

How did O=C(CSc1ncnc2scc(-c3ccccc3)c12)N1CCN(c2ccccc2F)CC1 do in these assays?
PREPL inhibitor: -1; MEKK2mut PB1 HTS: -1; MEKK3 PB1 HTS: 91; MEKK2 WT-MEK5: 90
